Assay outcomes as filed in PubChem.
miR-122 sensor – inhibitors of miR-122 in Huh7 cells | 0.3% of 340,000 active | AID 602342 | activation (reporter increase), % at 12.5 µM | Huh7 miR-122 Renilla luciferase sensor, 48 h; neutral wells = 0, positive control = 100;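 active = mean replicate activation score at least 90 and every replicate individually at or above 90; inconclusive = only one of the two criteria met; inactive = neither criterion met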;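 also: higher luciferase means less miR-122 activity so hits act as miR-122 inhibitors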
Env fusion inh – blocks HIV Env-driven cell-cell fusion | 1.1% of 360,000 active | inhibition, % at 12.3 µM | HeLa-JRFL Env/CEM21 cell fusion, luciferase | AID 651610;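 active = mean replicate inhibition score of at least 50 and every replicate individually at or above 50; inconclusive = only one of the two criteria met; inactive = mean below 50 and not all replicates reaching 50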
Rtt109 HAT inh – blocks Candida albicans Rtt109/Vps75 acetyltransferase activity; Q5AAJ8; purified Rtt109/Vps75, ThioGlo CoA-SH fluorescence, 4 h; inhibition, % at 34.9 µM; 0.16% of 330,000 active; AID 540336;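 active = inhibition of at least 50% in every replicate; inconclusive = best replicate reaches 50% inhibition but some replicates fall short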
Target sequence (Q5AAJ8 whole entry, looked up): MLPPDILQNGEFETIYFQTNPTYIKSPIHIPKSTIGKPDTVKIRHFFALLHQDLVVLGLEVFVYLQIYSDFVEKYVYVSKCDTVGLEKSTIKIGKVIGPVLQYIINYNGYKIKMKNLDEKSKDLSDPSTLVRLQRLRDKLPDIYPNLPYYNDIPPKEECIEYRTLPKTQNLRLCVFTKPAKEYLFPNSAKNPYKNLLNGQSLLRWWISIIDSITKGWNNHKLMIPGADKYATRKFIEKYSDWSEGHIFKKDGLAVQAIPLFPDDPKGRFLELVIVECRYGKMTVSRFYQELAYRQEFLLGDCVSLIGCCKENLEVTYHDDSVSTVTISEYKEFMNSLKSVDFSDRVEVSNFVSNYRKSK
INS-1E GSIS act – GLuc luminescence reporter in INS-1E cells, primary screen for activators of glucose-dependent secretion of insulin. INS-1E GLuc reporter insulin secretion, 2-3 h. activation, % at 16.6 µM. 0.61% of 370,000 active;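 active = lowest replicate activation of at least 40%, so every replicate reaches that level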
dFosB act – enhances mouse delta FosB homodimer DNA binding | P13346 | purified delta FosB, TAMRA-CDK5 oligo fluorescence polarization; percent of positive-control signal above neutral wells | activation, % at 25 µM | 0.99% of 340,000 active | AID 493131;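 active = mean activation above about 17%, with every replicate also reaching it, limit read from the data, passing the limit was not always enough; inconclusive = only one of the two conditions met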
Cneo AK release – causes C. neoformans cell lysis | adenylate kinase release luminescence, 4 h; normalised: neutral wells 0, clomiphene wells 100 | lysis activity, % at 15 µM | 0.2% of 360,000 active;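 active = mean lysis activity across replicates of at least 80%, whatever share of replicates individually reach that level; inactive = mean lysis activity below 80%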
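read-out = cell lysis signal | test system = log-phase Cryptococcus neoformans yeast cells | input = cells at 5 × 10^6 per mL | medium = fresh YPD growth medium | signal = luminescent adenylate kinase detection reagent | timing = 4 h at 37 °C static, read 1 h later | dosing = single dose | controls = Clomiphene as positive lysis control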
Of the large screens only hits and unclear results are named; the others gave an inactive call; [ ] = another dose, or the depositor's remark. Most compounds without a hit are left out; they make up all but 2.4% or so of the library.

CCCNC(=O)[C@@H]1[C@@H](CO)[C@@H]2Cn3c(cccc3=O)[C@H]1N2Cc1ccccc1	none (no result: miR-122 sensor, Env fusion inh, Rtt109 HAT inh, dFosB act)
C[C@@H]1CN([C@H](C)CO)S(=O)(=O)c2ccc(-c3cccc(C#N)c3)cc2O[C@@H]1CN(C)C(=O)C1CC1	none (no result: Rtt109 HAT inh, dFosB act)
CCOc1ccc(-n2cc(C(=O)NC(C)C)c3cc(OC)c(OC)cc3c2=O)cc1	none (no result: INS-1E GSIS act)
CC(C)NC(=O)Nc1ccc2c(c1)C(=O)N([C@H](C)CO)C[C@@H](C)[C@@H](CN(C)C(=O)Nc1ccc(C(F)(F)F)cc1)OCCCC[C@@H](C)O2	Env fusion inh 72[16.7 µM] (no result: Rtt109 HAT inh, dFosB act)
NC1=NC[C@@H](Cc2ccc(O)cc2)N1CCC12CC3CC(CC(C3)C1)C2	INS-1E GSIS act 183.6
CC(C)NC(=O)Nc1ccc2c(c1)C(=O)N([C@@H](C)CO)C[C@@H](C)[C@@H](CN(C)Cc1ccc(C(F)(F)F)cc1)OCCCC[C@@H](C)O2	Env fusion inh 70[16.7 µM] (no result: Rtt109 HAT inh, dFosB act)
Cc1ccc2nc(NC(=O)CCCC(=O)O)sc2c1	Env fusion inh 69 (no result: Cneo AK release)
Cc1cc(C)cc(NC(=O)Nc2ccc(-n3ccc(C(F)(F)F)n3)cc2)c1	none
COc1ccc(-c2csc(C(C)(O)c3cccc(OC)c3)n2)cc1 (stereo not given)	none (no result: Rtt109 HAT inh, dFosB act)
COC(=O)c1c(NC(=O)c2ccccc2N(C)S(=O)(=O)c2ccccc2)sc2c1CCCC2	none (no result: Env fusion inh, INS-1E GSIS act, Cneo AK release)
CCCCOCC1CN(CCCC)S(=O)(=O)c2c(Oc3ccc(C)cc3)cccc2O1 (stereo not given)	Env fusion inh 65.4 (no result: miR-122 sensor, Rtt109 HAT inh, dFosB act, Cneo AK release)
C[C@H](O)C#Cc1cnc2c(c1)C(=O)N([C@H](C)CO)C[C@@H](C)[C@H](CN(C)C(=O)CC1CC1)O2	none (no result: Rtt109 HAT inh, dFosB act)
COc1cc(C(=O)Nc2cc(C(F)(F)F)ccc2N2CCOCC2)ccc1OCC(=O)N1CCOCC1	INS-1E GSIS act 50.1 (no result: miR-122 sensor, Env fusion inh, Cneo AK release)
Cc1noc(C)c1S(=O)(=O)Nc1ccc2c(c1)C(=O)N([C@H](C)CO)C[C@H](C)[C@@H](CN(C)CC1CCCCC1)OCCCC[C@H](C)O2	none (no result: Rtt109 HAT inh, dFosB act)
CCc1c(C(=O)NC2CCCCC2)[nH]c(C)c1C(C)=O	miR-122 sensor 212 (no result: INS-1E GSIS act)
Cc1cccc(COC[C@H](Cc2ccccc2)N2CCN(C(=O)c3cc(Cl)cc(Cl)c3)CCC2=O)c1	Env fusion inh 91.9 (no result: miR-122 sensor, Rtt109 HAT inh, dFosB act, Cneo AK release)
CO[C@@H]1CN(C)C(=O)c2ccc(NC(=O)C3CCC3)cc2OC[C@@H](C)N(C(=O)CN(C)C)C[C@H]1C	none (no result: miR-122 sensor, Env fusion inh, Rtt109 HAT inh, dFosB act, Cneo AK release)
COc1ccc(CCNC(=O)COC(=O)COc2ccc(Cl)cc2)cc1OC	none (no result: miR-122 sensor, Cneo AK release)
C[C@H](CO)N1C[C@H](C)[C@@H](CN(C)C(=O)C2CCC2)Oc2ncc(-c3ccc(F)cc3)cc2C1=O	none (no result: Rtt109 HAT inh, dFosB act)
O=C1COc2ccc(C(=O)CSc3nnc(Cc4ccccc4)o3)cc2N1	none
CCCCNC(=O)N(O)C1N(/N=C/c2cccs2)C(=S)SC1(C)C (stereo not given)	Env fusion inh 67 (no result: miR-122 sensor, Cneo AK release)
Cc1cc(O)c(C(C)C)cc1N=Nc1ccccc1C(=O)O	miR-122 sensor 190
O=C(C[C@H]1C[C@H]2c3cc(NC(=O)c4ccc5c(c4)OCO5)ccc3O[C@H]2[C@@H](CO)O1)NCc1ccc(Oc2ccccc2)cc1	none (no result: Rtt109 HAT inh, dFosB act)
Cc1cc(Cl)ccc1OCC(=O)N1CCCCC1	none (no result: Env fusion inh, INS-1E GSIS act)
C[C@H](CO)N1C[C@H](C)[C@H](CN(C)Cc2ccc(C(F)(F)F)cc2)OCCCC[C@H](C)Oc2ccc(NC(=O)Nc3ccccc3)cc2C1=O	Env fusion inh 73[16.7 µM] (no result: Rtt109 HAT inh, dFosB act)
CC(=O)[C@@]1(O)Cc2c(O)c3c(c(O)c2[C@H](O[C@H]2C[C@H](N)[C@H](O)[C@H](C)O2)C1)C(=O)c1ccccc1C3=O	Env fusion inh 95 (no result: Rtt109 HAT inh, dFosB act)
CCCNC(=O)N1[C@H](C#N)[C@H](c2ccc(-c3ccc(C(=O)N(C)C)cc3)cc2)[C@@H]1CO	Env fusion inh 68[16.7 µM] (no result: miR-122 sensor, Rtt109 HAT inh, dFosB act)
CCC(=O)N1[C@H](CO)[C@@H](c2ccc(C3=CCCC3)cc2)[C@H]1CNC(=O)CN(C)C	none (no result: Env fusion inh, Rtt109 HAT inh, dFosB act, Cneo AK release)
COc1ccc(CNC(=O)C2CCCN(S(=O)(=O)c3c(C)n[nH]c3C)C2)cc1 (stereo not given)	Rtt109 HAT inh 67 (no result: Env fusion inh)
